Data reported in paper PMC8518898 (Journal of Clinical Pharmacology, 2021).
Entries after “also recorded” stand apart in the source; their conditions may differ. Where two headings read alike, the source gives them in different places. Marks after values point to notes of the source that are not given here. Each block holds one compound with its values, some of them ahead of it.

Legend:
[1] = system: IFN‐α signaling (JAK1/TYK2 kinase dimer); assay: In vitro whole blood inhibition of IFN-α signaling; assay type: cell-based; conditions: read-out: unbound IC50 (IC50,u) of IFN‐α signaling; IC50,u = IC50 × [fu / (blood/plasma ratio)]
[2] = Phase 1 hepatic impairment study; assay type: in vivo, human; conditions: for MRAUCinf (ratio of metabolite to abrocitinib for AUCinf) / tmax / AUCinf / AUClast / Cmax / AUC(0-inf) / AUC(0-t): single 200-mg oral dose of abrocitinib; for MRAUCinf (ratio of metabolite to abrocitinib for AUCinf) / AUCinf / AUClast / Cmax / AUC(0-inf) / AUC(0-t): geometric mean (geometric %CV); for tmax: median (range); for AUC(0-inf): AUCinf; for AUC(0-t): AUClast
JAK2 = conditions: metabolites; ref data on file; cited from earlier work
JAK3 = conditions: metabolites; ref data on file; cited from earlier work
tyrosine kinase 2 (TYK2) = conditions: metabolites; ref data on file; cited from earlier work
JAK1 = conditions: ref data on file; cited from earlier work
[3] = single oral dose 200-mg abrocitinib/80 μg (500 nCi) [14C]; ref data on file; cited from earlier work
[4] = target: IFN‐α signaling (JAK1/TYK2 kinase dimer); conditions: read-out: In vitro whole blood IFN‐α IC50, ref data on file; cited from earlier work
[5] = ref data on file; cited from earlier work
[6] = ref data on file; cited from earlier work; remark: listed apart in the source
[7] = Phase 1 hepatic impairment study; assay type: in vivo, human
How it was run: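 Single oral dose after an overnight fast, 8 subjects per hepatic function group. Adverse events, vital signs, physical exams, 12-lead ECGs and safety laboratory tests were assessed up to 72 h post-dose. Treatment-emergent events were scored for incidence, severity and causality. Clinically significant lab abnormalities or ongoing events were followed up by telephone or onsite visit at 28–35 days.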

[8] = ref data on file; cited from earlier work; remark: listed apart in the source
[9] = cited from earlier work
[10] = once daily 100 mg or 200 mg; cited from earlier work
[11] = up to 800-mg single dose, repeated total daily doses up to 400 mg; cited from earlier work
[12] = mild hepatic impairment compared to normal hepatic function
[13] = mild hepatic impairment, plasma
[14] = moderate hepatic impairment compared to normal hepatic function
[15] = moderate hepatic impairment, plasma
[16] = normal hepatic function, plasma
[17] = human, plasma, po, 200 mg, mild hepatic impairment
[18] = human, plasma, po, 200 mg, moderate hepatic impairment
[19] = human, plasma, po, 200 mg, normal hepatic function

IC50 [1]: 165 nM
unadjusted geometric mean ratio for MRAUCinf [2, 12]: 0.239
MRAUCinf (ratio of metabolite to abrocitinib for AUCinf) ([2]; mild hepatic impairment): 0.05 (54)
tmax ([2]; mild hepatic impairment): 1.50 (1.00‐4.00) h
AUCinf [2, 13]: 357.6 (49) ng • h/mL
AUClast [2, 13]: 338.1 (52) ng • h/mL
Cmax [2, 13]: 56.3 (54) ng/mL
unadjusted geometric mean ratio for MRAUCinf [2, 14]: 0.320
MRAUCinf (ratio of metabolite to abrocitinib for AUCinf) ([2]; moderate hepatic impairment): 0.06 (111)
tmax ([2]; moderate hepatic impairment): 2.00 (1.00‐3.00) h
AUCinf [2, 15]: 552.7 (51) ng • h/mL
AUClast [2, 15]: 534.9 (52) ng • h/mL
Cmax [2, 15]: 68.9 (57) ng/mL
MRAUCinf (ratio of metabolite to abrocitinib for AUCinf) ([2]; normal hepatic function): 0.19 (100)
tmax ([2]; normal hepatic function): 2.00 (1.00‐3.00) h
AUCinf [2, 16]: 1120 (28) ng • h/mL
AUClast [2, 16]: 1102 (29) ng • h/mL
Cmax [2, 16]: 241.5 (50) ng/mL
Structure (SMILES): CN(c1ncnc2[nH]ccc12)C1CC(NS(=O)(=O)CCCO)C1 (stereo not drawn) [M1]
JAK1 enzyme kinase selectivity over JAK2 (JAK2): approximately 26 fold
JAK1 enzyme kinase selectivity over JAK3 (JAK3): > 230 fold
JAK1 enzyme kinase selectivity over TYK2 (tyrosine kinase 2 (TYK2)): ~74 fold
pharmacological activity of metabolite (JAK1): active metabolites
share of circulating species [3]: 11%
IC50 [4]: 296 nM
fraction unbound in plasma (fu) [5]: 0.63
blood/plasma ratio [6]: 1.13

IC50 [1]: 50.6 nM
unadjusted geometric mean ratio for MRAUCinf [2, 12]: 0.680
MRAUCinf (ratio of metabolite to abrocitinib for AUCinf) ([2]; mild hepatic impairment): 0.15 (25)
tmax ([2]; mild hepatic impairment): 2.50 (1.00‐4.00) h
AUCinf [2, 13]: 1178 (22) ng • h/mL
AUClast [2, 13]: 1081 (25) ng • h/mL
Cmax [2, 13]: 139.9 (29) ng/mL
unadjusted geometric mean ratio for MRAUCinf [2, 14]: 0.655
MRAUCinf (ratio of metabolite to abrocitinib for AUCinf) ([2]; moderate hepatic impairment): 0.15 (78)
tmax ([2]; moderate hepatic impairment): 2.00 (2.00‐4.00) h
AUCinf [2, 15]: 1309 (38) ng • h/mL
AUClast [2, 15]: 1192 (43) ng • h/mL
Cmax [2, 15]: 119.2 (43) ng/mL
MRAUCinf (ratio of metabolite to abrocitinib for AUCinf) ([2]; normal hepatic function): 0.22 (56) ^b
tmax ([2]; normal hepatic function): 2.00 (1.00‐3.00) h
AUCinf [2, 16]: 1519 (36) ^b ng • h/mL
AUClast [2, 16]: 1395 (35) ng • h/mL
Cmax [2, 16]: 253.1 (40) ng/mL
Structure (SMILES): C[C@H](O)CS(=O)(=O)NC1CC(N(C)c2ncnc3[nH]ccc23)C1 (stereo partly drawn) [M2]
JAK1 enzyme kinase selectivity over JAK2 (JAK2): 49 fold
JAK1 enzyme kinase selectivity over JAK3 (JAK3): > 559 fold
JAK1 enzyme kinase selectivity over TYK2 (tyrosine kinase 2 (TYK2)): 68 fold
pharmacological activity of metabolite (JAK1): active metabolites
share of circulating species [3]: 12%
IC50 [4]: 90.5 nM
fraction unbound in plasma (fu) [5]: 0.71
blood/plasma ratio [6]: 1.27

Structure (SMILES): CCCS(=O)(=O)N[C@H]1C[C@@H](N(C)c2ncnc3[nH]ccc23)C1 [abrocitinib, N‐{cis‐3‐[Methyl(7H‐pyrrolo[2,3‐d]pyrimidin‐4‐yl)amino]cyclobutyl}propane‐1‐sulfo namide]
AUC(0-inf) [2, 17]: 7450 ng·h/mL
AUC(0-inf) [2, 18]: 8600 ng·h/mL
AUC(0-inf) [2, 19]: 5590 ng·h/mL
AUC(0-t) [2, 17]: 7430 ng·h/mL
AUC(0-t) [2, 18]: 8550 ng·h/mL
AUC(0-t) [2, 19]: 5550 ng·h/mL
Cmax ([2]; human, plasma, po, 200 mg, Cmax, mild hepatic impairment): 1280 ng/mL
Cmax ([2]; human, plasma, po, 200 mg, Cmax, moderate hepatic impairment): 1430 ng/mL
Cmax ([2]; human, plasma, po, 200 mg, Cmax, normal hepatic function): 1350 ng/mL
tmax ([2]; human, plasma, po, 200 mg, tmax, mild hepatic impairment): 2 h
tmax ([2]; human, plasma, po, 200 mg, tmax, moderate hepatic impairment): 1 h
tmax ([2]; human, plasma, po, 200 mg, tmax, normal hepatic function): 2 h
increase in AUCinf [2, 12]: ≈ 33.3%
effect of hepatic impairment on PK and safety ([2]; mild or moderate hepatic impairment): no clinically relevant effect
increase in AUCinf [2, 14]: ~54.0%
subjects with laboratory abnormality leukocyte esterase (≥1) ([7]; mild hepatic impairment): 4 subjects
subjects reporting diarrhea ([7]; mild hepatic impairment (25%)): 2 subjects
subjects reporting headache ([7]; mild hepatic impairment (25%)): 2 subjects
subjects with treatment-emergent adverse events ([7]; mild hepatic impairment (N = 8)): 3 subjects
subjects with laboratory abnormality leukocyte esterase (≥1) ([7]; moderate hepatic impairment): 5 subjects
subjects reporting adverse events ([7]; moderate hepatic impairment (N = 8)): No subjects
subjects with laboratory abnormality leukocyte esterase (≥1) ([7]; normal hepatic function): 1 subject
safety and tolerability ([7]; single 200-mg oral dose, all 3 hepatic function groups): generally safe and well tolerated
absolute oral bioavailability [8]: 60%
fraction absorbed [8]: 91%
median tmax ([9]; healthy subjects, suspension, doses of 3 to 200 mg): < 1 h
increases in Cmax and AUCτ with increasing dose ([9]; multiple dose, total daily dose 30 mg up to 400 mg): greater than proportional
increases in AUCinf, dose proportionality ([9]; single doses 400 and 800 mg): greater than dose proportional
Cmax dose proportionality ([9]; single-dose range 3 to 800 mg): increased proportionally with dose
share of circulating species [3]: 26%
efficacy and tolerability in moderate to severe atopic dermatitis [10]: effective and well tolerated; also recorded: safe and efficacious
safety and tolerability of higher doses [11]: safe and well tolerated
